Assay results from different studies.
Compare with care: the assays were run in different laboratories.

O=C(Nc1ncc([N+](=O)[O-])s1)c1ccccc1O
CC50 (RPE; cell growth or viability; 48 h): ≥ 30 µM

Cc1cc(NC2CCN(C(=O)OC3CCN(C(=O)/C=C/CN(C)C)C3)CC2)n2ncc(C(C)C)c2n1 (stereo not shown)
MTD (general toxicity; rat; oral, multiple doses, once daily): 6 mg/kg

COc1c2ccoc2cc2oc(=O)ccc12
IC50 (WI-38; cell growth or viability, WST-1; 48 h): 86.3 µM

C#C[C@]1(CO)O[C@@H](n2cnc3c(N)nc(F)nc32)C[C@@H]1O
NOAEL (general toxicity; rat; oral, multiple doses): ≥ 50 mg/kg/day

Cc1cc(C)nc(Nc2ncc(C(=O)NCCc3c(C)[nH]c4ccccc34)cn2)c1
half-life (metabolic stability; dog, liver microsomes; 1 µM): 10 min

Cc1nc2ccccc2n(-c2ccc([N+](=O)[O-])cc2[N+](=O)[O-])c1=O
CC50 (WI-38; cell growth or viability, MTT; 48 h): 61.2 µM

O=C(O)c1cn(Cc2ccc(F)cc2)c2ccccc12
Km (UDP-glucuronosyltransferase 1A10 (UGT1A10, Homo sapiens, UniProt Q9HAW8); enzyme activity, substrate): 38 µM

O=c1c(O[C@@H]2O[C@H](CO)[C@@H](O)[C@H](O)[C@H]2O)c(-c2ccc(O)cc2)oc2cc(O)cc(O)c12
IC50 (WI-38; cell growth or viability, WST-1): 113 µM

O=C1Nc2c(C(F)(F)F)cccc2[C@@]1(c1ccc(O)cc1)c1ccc(OC(F)(F)F)cc1
MTD (general toxicity; Sprague-Dawley rat; intravenous): 10 to 20 mg/kg

O=[N+]([O-])c1ccc(Oc2cccc3cccnc23)c([N+](=O)[O-])c1
CC50 (WI-38; cell growth or viability, MTT; 48 h): 243 µM

O=C1N=C(N2CCCCN2)S/C1=C\c1ccc(F)cc1OC(=O)N1CCCC1
NOAEL (general toxicity; Sprague-Dawley rat; oral, multiple doses): 2000 mg/kg/day

CCC[C@@](N)(CO)CCc1ccc(OCCCCCC(C)C)cc1
C0 (dog, plasma; intravenous, 0.25 mg/kg): 36 nM

N=c1c2c(-c3ccccc3)c(-c3ccccc3)n(Cc3ccccc3)c2ncn1[C@H]1CC[C@H](O)CC1
clearance (male cynomolgus monkey, plasma; intravenous, 0.5 mg/kg, single dose): 0.6 mL/min/kg
